# Laboratory results published in paper PMC10693930 (Biochemistry, 2023).
# Where a chain is given by its changes, count along the chain named. In names and notes the source's numbering stands.
# B1: Staphylococcus aureus pyruvate carboxylase, wild type (enzyme)
# chain: MKQIKKLLVANRGEIAIRIFRAAAELDISTVAIYSNEDKSSLHRYKADESYLVGSDLGPAESYLNIERIIDVAKQANVDAIHPGYGFLSENEQFARRCAEEGIKFIGPHLEHLDMFGDKVKARTTAIKADLPVIPGTDGPIKSYELAKEFAEEAGFPLMIKATSGGGGKGMRIVREESELEDAFHRAKSEAEKSFGNSEVYIERYIDNPKHIEVQVIGDEHGNIVHLFERDCSVQRRHQKVVEVAPSVGLSPTLRQRICDAAIQLMENIKYVNAGTVEFLVSGDEFFFIEVNPRVQVEHTITEMVTGIDIVKTQILVAAGADLFGEEINMPQQKDITTLGYAIQCRITTEDPLNDFMPDTGTIIAYRSSGGFGVRLDAGDGFQGAEISPYYDSLLVKLSTHAISFKQAEEKMVRSLREMRIRGVKTNIPFLINVMKNKKFTSGDYTTKFIEETPELFDIQPSLDRGTKTLEYIGNVTINGFPNVEKRPKPDYELASIPTVSSSKIASFSGTKQLLDEVGPKGVAEWVKKQDDVLLTDTTFRDAHQSLLATRVRTKDMINIASKTADVFKDGFSLEMWGGATFDVAYNFLKENPWERLERLRKAIPNVLFQMLLRASNAVGYKNYPDNVIHKFVQESAKAGIDVFRIFDSLNWVDQMKVANEAVQEAGKISEGTICYTGDILNPERSNIYTLEYYVKLAKELEREGFHILAIKDMAGLLKPKAAYELIGELKSAVDLPIHLHTHDTSGNGLLTYKQAIDAGVDIIDTAVASMSGLTSQPSANSLYYALNGFPRHLRTDIEGMESLSHYWSTVRTYYSDFESDIKSPNTEIYQHEMPGGQYSNLSQQAKSLGLGERFDEVKDMYRRVNFLFGDIVKVTPSSKVVGDMALYMVQNDLDEQSVITDGYKLDFPESVVSFFKGEIGQPVNGFNKDLQAVILKGQEALTARPGEYLEPVDFEKVRELLEEEQQGPVTEQDIISYVLYPKVYEQYIQTRNQYGNLSLLDTPTFFFGMRNGETVEIEIDKGKRLIIKLETISEPDENGNRTIYYAMNGQARRIYIKDENVHTNANVKPKADKSNPSHIGAQMPGSVTEVKVSVGETVKANQPLLITEAMKMETTIQAPFDGVIKQVTVNNGDTIATGDLLIEIEKATD
# modifications: biotin, covalently tethered to the BCCP domain (co-expressed with BirA to ensure complete biotinylation; residue not stated)
# B2: E418A SaPC (enzyme)
# chain: B1 chain with E418A
# modifications: biotin, covalently tethered to the BCCP domain (co-expressed with BirA to ensure complete biotinylation; residue not stated)
# B3: K46A SaPC (enzyme)
# chain: B1 chain with K46A
# modifications: biotin, covalently tethered to the BCCP domain (co-expressed with BirA to ensure complete biotinylation; residue not stated)
# B4: R21A SaPC (enzyme)
# chain: B1 chain with R21A
# modifications: biotin, covalently tethered to the BCCP domain (co-expressed with BirA to ensure complete biotinylation; residue not stated)
# What was measured:
# [1] = biological target: T1, E418A SaPC (Staphylococcus aureus, UniProt A0A0H3JRU9, E418A); assay: Pyruvate carboxylation inhibition assay with CT domain inhibitors; format: biochemical; details: for change of inhibition in the presence of acetyl-CoA: 500 μM acetyl-CoA
# [2] = biological target: T2, WT SaPC (Staphylococcus aureus, UniProt A0A0H3JRU9); assay: Pyruvate carboxylation inhibition assay with CT domain inhibitors; format: biochemical; details: SaPC; CT domain inhibitors
# Outline: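 WT SaPC (5 μg/mL) was pre-incubated with inhibitor and acetyl-CoA, and the reaction was started with 10× substrate mix (final 25 mM NaHCO3, 2.5 mM ATP, 12 mM pyruvate). MDH-coupled (10 U/mL MDH, 0.12 mM NADH); change in A340 monitored. Inhibitor 0–1 mM or 0–50 mM by compound. MDH-only controls. Triplicate; SD of three trials.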
# [3] = biological target: T2, WT SaPC; assay: Pyruvate carboxylation assay; format: biochemical; details: for increase of apparent Ka in the presence of L-aspartate: 20 mM L-aspartate vs none; for ratio (Ka CoA / Ka acetyl-CoA): discrimination of acetyl-CoA over CoA
# [4] = biological target: T3, K46A SaPC (Staphylococcus aureus, UniProt A0A0H3JRU9, K46A); assay: Pyruvate carboxylation assay; format: biochemical; details: K46A SaPC; for ratio (Ka CoA / Ka acetyl-CoA): discrimination of acetyl-CoA over CoA
# [5] = biological target: T4, R21A SaPC (Staphylococcus aureus, UniProt A0A0H3JRU9, R21A); assay: Pyruvate carboxylation assay; format: biochemical; details: R21A SaPC; for ratio (Ka CoA / Ka acetyl-CoA): discrimination of acetyl-CoA over CoA
# [6] = biological target: T1, E418A SaPC; assay: ADP phosphorylation assay; format: biochemical; details: up to 1 mM acetyl-CoA
# [7] = biological target: T2, WT SaPC; assay: ADP phosphorylation assay; format: biochemical
# [8] = system: PC; details: cited from earlier work
# [9] = biological target: T4, R21A SaPC; assay: ADP phosphorylation assay; format: biochemical; details: up to 1 mM acetyl-CoA
# [10] = system: SaPC; details: cited from earlier work
# [11] = biological target: T1, E418A SaPC; assay: Pyruvate carboxylation assay; format: biochemical
# [12] = biological target: K411A SaPC (Staphylococcus aureus, UniProt A0A0H3JRU9, K411A); assay: Pyruvate carboxylation assay; format: biochemical; details: K411A SaPC
# [13] = biological target: T3, K46A SaPC; assay: ADP phosphorylation assay; format: biochemical; details: up to 1 mM acetyl-CoA
# [14] = biological target: ΔBCΔBCCP SaPC (Staphylococcus aureus (strain Mu50 / ATCC 700699)); assay: SEC
# [15] = biological target: the molecule itself; assay: SEC
# [16] = Acyl-CoA alone, Table 1, fit to Equation 1 (3′5′ diphosphoadenosine: Equation 2)
# [17] = Acyl-CoA + 20 mM L-aspartate, Table 1
# [18] = up to 100 mM, nonspecific inhibition above 100 mM
molecule,measurement,setting,value
O=C(O)C(O)=Cc1ccc2ccccc2n1 [2-hydroxy-3-(quinoline-2-yl)propenoic acid],inhibition of pyruvate carboxylation,[1],inhibited
same,change of inhibition in the presence of acetyl-CoA,[1],unchanged
same,change of potency in the presence of acetyl-CoA,[2],significantly reduced potency
"Nc1ncnc2c1ncn2[C@@H]1O[C@H](COP(=O)(O)O)[C@@H](OP(=O)(O)O)[C@H]1O [3′5′ diphosphoadenosine, 3’5’-diphosphoadenosine]",h (Hill coefficient),"[3]; Acyl-CoA alone, Table 1",1.6 ± 0.7
same,Ka (apparent activation constant),[3]; [16],5900 ± 3100 µM
same,concentration range in which SaPC is activated,[3]; WT SaPC (Figure S2),up to 7 mM
same,concentration at which inhibitory,"[3]; WT SaPC (Figure S2), attributed to competition with ATP in BC domain",greater than 7 mM
same,estimated apparent Ka,"[3]; WT SaPC, fit to Equation 2, Ki fixed at 5 mM",~ 5.9 mM
CC(=O)SCCNC(=O)CCNC(=O)[C@H](O)C(C)(C)COP(=O)(O)OP(=O)(O)OC[C@H]1O[C@@H](n2cnc3c(N)ncnc32)[C@H](O)[C@@H]1OP(=O)(O)O [Acetyl-CoA],Ka (apparent activation constant),[4],340 ± 30 µM
same,ratio (Ka CoA / Ka acetyl-CoA),[4],4
same,ratio (Ka CoA / Ka acetyl-CoA),[4]; listed as acetyl-CoA,4 – 5
same,Ka (apparent activation constant),[5],340 ± 50 µM
same,ratio (Ka CoA / Ka acetyl-CoA),[5],5
same,ratio (Ka CoA / Ka acetyl-CoA),[5]; listed as acetyl-CoA,4 – 5
same,activation of ADP phosphorylation,[6],unable to be activated
same,Ka (apparent activation constant),"[7]; WT SaPC, ADP phosphorylation by carbamoyl phosphate",15 ± 6 µM
same,concentration giving slight inhibition of ADP phosphorylation,"[7]; in all cases, including WT (Figure S4)",greater than 4 mM
same,increase of kcat in the presence of activator,[8]; depends on the organism,up to 35 fold
same,activation of ADP phosphorylation,[9],unable to be activated
same,greater affinity than CoA,[10],~ 100 fold
same,increase of binding affinity by the acetyl moiety,[10],~ 80 fold
same,increase of kcat in the presence of activator,[10],5-10 fold
same,activation of pyruvate carboxylation,[11]; up to 4 mM acetyl-CoA and 30 mM CoA,unresponsive to activation
same,Ka (apparent activation constant),[3]; [17],4.1 ± 0.3 µM
same,h (Hill coefficient),[3]; [17],3.3 ± 0.6
same,h (Hill coefficient),"[3]; Acyl-CoA alone, Table 1",1.5 ± 0.1
same,Ka (apparent activation constant),[3]; [16],1.5 ± 0.1 µM
same,increase of apparent Ka in the presence of L-aspartate,[3]; WT SaPC,~ 4 fold
same,Ka (apparent activation constant),"[3]; WT SaPC, Table 2 series",1.5 ± 0.1 µM
same,ratio (Ka CoA / Ka acetyl-CoA),[3]; WT SaPC,33
same,ratio (Ka CoA / Ka acetyl-CoA),"[3]; WT SaPC, listed as acetyl-CoA",~ 30
same,Ka (apparent activation constant),[12],5.8 ± 0.2 µM
same,ratio (Ka CoA / Ka acetyl-CoA),[12]; discrimination of acetyl-CoA over CoA,17
same,activation of ADP phosphorylation,[13],unable to be activated
"CC(=O)NCCNC(=O)CCNC(=O)[C@H](O)C(C)(C)COP(=O)(O)OP(=O)(O)OC[C@H]1O[C@@H](n2cnc3c(N)ncnc32)[C@H](O)[C@@H]1OP(=O)(O)O [Acetyl-aza(dethia)-CoA, acetyl-aza(dethia)-CoA]",h (Hill coefficient),"[3]; Acyl-CoA alone, Table 1",1.3 ± 0.4
same,Ka (apparent activation constant),[3]; [16],2500 ± 1000 µM
"CC(=O)CCCNC(=O)CCNC(=O)[C@H](O)C(C)(C)COP(=O)(O)OP(=O)(O)OC[C@H]1O[C@@H](n2cnc3c(N)ncnc32)[C@H](O)[C@@H]1OP(=O)(O)O [Acetyl-carba(dethia)-CoA, acetyl-carba(dethia)-CoA]",Ka (apparent activation constant),[3]; [17],190 ± 10 µM
same,h (Hill coefficient),[3]; [17],3.1 ± 0.6
same,h (Hill coefficient),"[3]; Acyl-CoA alone, Table 1",1.5 ± 0.2
same,Ka (apparent activation constant),[3]; [16],53 ± 4 µM
same,increase of apparent Ka in the presence of L-aspartate,[3]; WT SaPC,~ 4 fold
"CC(=O)OCCNC(=O)CCNC(=O)[C@H](O)C(C)(C)COP(=O)(O)OP(=O)(O)OC[C@H]1O[C@@H](n2cnc3c(N)ncnc32)[C@H](O)[C@@H]1OP(=O)(O)O [Acetyl-oxa(dethia)-CoA, acetyl-oxa(dethia)-CoA]",Ka (apparent activation constant),[3]; [17],270 ± 20 µM
same,h (Hill coefficient),[3]; [17],3.3 ± 0.7
same,h (Hill coefficient),"[3]; Acyl-CoA alone, Table 1",1.5 ± 0.3
same,Ka (apparent activation constant),[3]; [16],73 ± 11 µM
same,increase of apparent Ka in the presence of L-aspartate,[3]; WT SaPC,~ 4 fold
N[C@@H](CC(=O)O)C(=O)O [L-aspartate],inhibition of pyruvate carboxylation,[4]; [18],not inhibited
same,inhibition of pyruvate carboxylation,[5]; [18],not inhibited
same,decrease of kcat in the presence of inhibitor,[10],2-5 fold
same,inhibition of pyruvate carboxylation,[11]; [18],not inhibited
N[C@@H](CCC(=O)O)C(=O)O [L-glutamate],concentration at which pyruvate carboxylation is inhibited,"[3]; WT SaPC, nonspecific effect (Figure S5)",exceeding 100 mM
CC(=O)SCCNC(=O)CCNC(=O)[C@H](O)C(C)(C)CO [acetylpantetheine],binding and activation of PC,[8]; lacks the nucleotidyl portion,binds to but does not activate PC
O=C(O)C(=O)Cc1ccccc1 [phenylpyruvate],inhibition of pyruvate carboxylation,[1],inhibited
same,change of inhibition in the presence of acetyl-CoA,[1],unchanged
same,change of potency in the presence of acetyl-CoA,[2],significantly reduced potency
ΔBCΔBCCP SaPC (domain or fragment),stoichiometry N,[14],2
B1,stoichiometry N,[15],4
B2,stoichiometry N,[15],4
B3,stoichiometry N,[15],4
B4,stoichiometry N,[15],4
